Measurements: ChEMBL document CHEMBL4033712, “Synthesis and biological evaluation of new C-12(α/β)-(N-) sulfamoyl-phenylamino-14-deoxy-andrographolide derivatives as potent anti-cancer agents” (Bioorg Med Chem Lett, 2017)

Legend:
Type in all cases: functional
[1] = tested on: OVCAR-8; experiment: Growth inhibition of human OVCAR8 cells incubated for 48 hrs by sulforhodamine B assay; details: OVCAR-8, 48 h
Outline: (§1)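 NCI-60 five-dose screen at 0.01, 0.1, 1, 10 and 100 µM, 48 h incubation, sulforhodamine B end point. GI50 (50% decrease in net growth), TGI (total growth inhibition) and LC50 (net 50% loss of initial cells) taken from log concentration versus % growth inhibition curves.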

[2] = tested on: EKVX; experiment: Growth inhibition of human EKVX cells incubated for 48 hrs by sulforhodamine B assay; outline: as §1
[3] = tested on: SNB-75; experiment: Growth inhibition of human SNB75 cells incubated for 48 hrs by sulforhodamine B assay; details: SNB-75, 48 h
Outline: (§2)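 NCI 60 human tumour cell line panel, five-dose study at 0.01, 0.1, 1, 10 and 100 µM, 48 h incubation. Sulforhodamine B protein-binding dye end point. GI50 (50% decrease in net cell growth), TGI (total growth inhibition) and LC50 (net 50% loss of initial cells) read from log concentration versus % growth inhibition curves.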

[4] = tested on: HOP-92; experiment: Anticancer activity against human HOP92 cells assessed as cell growth at 10 uM after 48 hrs by sulforhodamine B assay relative to control; details: HOP-92, 48 h, read-out: Activity
Outline: (§3)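 Single-dose NCI-60 panel screen: compound added at 10 µM and the culture incubated 48 h. The end point was read by protein staining with sulforhodamine B. The value is percent growth of treated cells relative to untreated control cells, reported as a mean graph across the panel.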

[5] = tested on: NCI-H322M; experiment: Growth inhibition of human NCI-H322M cells incubated for 48 hrs by sulforhodamine B assay; outline: as §1
[6] = tested on: MDA-MB-468; experiment: Growth inhibition of human MDA-MB-468 cells incubated for 48 hrs by sulforhodamine B assay; details: MDA-MB-468, 48 h; outline: as §1
[7] = tested on: TK-10; experiment: Growth inhibition of human TK10 cells incubated for 48 hrs by sulforhodamine B assay; details: TK-10, 48 h; outline: as §2
[8] = tested on: SK-MEL-5; experiment: Growth inhibition of human SK-MEL-5 cells incubated for 48 hrs by sulforhodamine B assay; details: SK-MEL-5, 48 h; outline: as §2
[9] = tested on: SF-268; experiment: Growth inhibition of human SF268 cells incubated for 48 hrs by sulforhodamine B assay; details: SF-268, 48 h; outline: as §2
[10] = tested on: 786-0; experiment: Growth inhibition of human 786-0 cells incubated for 48 hrs by sulforhodamine B assay; details: 786-0, 48 h; outline: as §1
[11] = tested on: COLO 205; experiment: Growth inhibition of human COLO205 cells incubated for 48 hrs by sulforhodamine B assay; details: COLO 205, 48 h; outline: as §1
[12] = tested on: OVCAR-4; experiment: Growth inhibition of human OVCAR4 cells incubated for 48 hrs by sulforhodamine B assay; details: OVCAR-4, 48 h; outline: as §1
[13] = tested on: HCT-15; experiment: Growth inhibition of human HCT15 cells incubated for 48 hrs by sulforhodamine B assay; details: HCT-15, 48 h; outline: as §1
[14] = tested on: PC-3; experiment: Growth inhibition of human PC3 cells incubated for 48 hrs by sulforhodamine B assay; details: PC-3, 48 h; outline: as §1
[15] = tested on: ACHN; experiment: Growth inhibition of human ACHN cells incubated for 48 hrs by sulforhodamine B assay; outline: as §1
[16] = tested on: M14; experiment: Growth inhibition of human M14 cells incubated for 48 hrs by sulforhodamine B assay; details: M14, 48 h; outline: as §1
[17] = tested on: HT-29; experiment: Growth inhibition of human HT-29 cells incubated for 48 hrs by sulforhodamine B assay; details: HT-29, 48 h; outline: as §1
[18] = tested on: Hs-578T; experiment: Growth inhibition of human Hs 578T cells incubated for 48 hrs by sulforhodamine B assay; outline: as §1
[19] = tested on: SNB-19; experiment: Growth inhibition of human SNB19 cells incubated for 48 hrs by sulforhodamine B assay; details: SNB-19, 48 h; outline: as §2
[20] = tested on: RXF 393; experiment: Growth inhibition of human RXF393 cells incubated for 48 hrs by sulforhodamine B assay; details: RXF 393, 48 h; outline: as §2
[21] = tested on: IGROV-1; experiment: Growth inhibition of human IGROV1 cells incubated for 48 hrs by sulforhodamine B assay; details: IGROV-1, 48 h; outline: as §1
[22] = tested on: BT-549; experiment: Growth inhibition of human BT549 cells incubated for 48 hrs by sulforhodamine B assay; details: BT-549, 48 h; outline: as §1
[23] = tested on: NCI-H23; experiment: Growth inhibition of human NCI-H23 cells incubated for 48 hrs by sulforhodamine B assay; details: NCI-H23, 48 h; outline: as §1
[24] = tested on: A498; experiment: Growth inhibition of human A498 cells incubated for 48 hrs by sulforhodamine B assay; details: A498, 48 h; outline: as §1
[25] = tested on: SNB-19; experiment: Anticancer activity against human SNB19 cells assessed as cell growth at 10 uM after 48 hrs by sulforhodamine B assay relative to control; details: SNB-19, 48 h, read-out: Activity; outline: as §3
[26] = tested on: KM12; experiment: Growth inhibition of human KM12 cells incubated for 48 hrs by sulforhodamine B assay; details: KM12, 48 h; outline: as §1
[27] = tested on: MDA-MB-231; experiment: Growth inhibition of human MDA-MB-231 cells incubated for 48 hrs by sulforhodamine B assay; details: MDA-MB-231, 48 h; outline: as §1
[28] = tested on: SN12C; experiment: Growth inhibition of human SN12C cells incubated for 48 hrs by sulforhodamine B assay; outline: as §2
[29] = read-out: LC50 (the source's name)

Work on `C=C1CC[C@@H]2[C@](C)(COC(C)=O)[C@H](OC(C)=O)CC[C@@]2(C)[C@H]1CC(Nc1ccc(S(=O)(=O)Nc2ccc(Cl)nn2)cc1)C1=CCOC1=O` (stereo not given in full) yielded a GI50 [1] of 1.35 µM, a TGI [1] of 3.43 µM and a GI50 [2] of 4.53 µM. It also gave a TGI [2] of 17 µM, a CC50 [2, 29] of 41.3 µM and a GI50 [3] of 1.44 µM. For the same molecule, the TGI [3] was 5.9 µM, the CC50 [3, 29] was 24.3 µM and the growth at 10 µM [4] was 69.8%. It also gave a GI50 [5] of 2.97 µM, a TGI [5] of 11.6 µM and a CC50 [5, 29] of 36.1 µM. It also gave a GI50 [6] of 1.32 µM, a TGI [6] of 3.37 µM and a CC50 [6, 29] of 8.62 µM. It also gave a GI50 [7] of 2.13 µM, a TGI [7] of 4.19 µM and a CC50 [7, 29] of 8.25 µM. For the same molecule, the GI50 [8] was 1.6 µM, the TGI [8] was 3.13 µM and the CC50 [8, 29] was 6.13 µM. It also gave a GI50 [9] of 1.8 µM, a TGI [9] of 3.67 µM and a CC50 [9, 29] of 7.51 µM. For the same molecule, the GI50 [10] was 1.69 µM, the LC50 (concentration giving net 50% loss of initial cells) [10] was 5.83 µM and the TGI [10] was 3.14 µM. It also gave a GI50 [11] of 1.46 µM, a TGI [11] of 3.16 µM and a CC50 [11, 29] of 6.86 µM. It also gave a GI50 [12] of 1.47 µM, an LC50 [12] of 6.82 µM and a TGI [12] of 3.17 µM. The GI50 [13] was 0.88 µM, the TGI [13] was 2.3 µM and the CC50 [13, 29] was 5.51 µM. For the same molecule, the GI50 [14] was 2.24 µM, the TGI [14] was 5.25 µM and the CC50 [14, 29] was 15.8 µM. It also gave a GI50 [15] of 1.68 µM, a TGI [15] of 3.32 µM and a CC50 [15, 29] of 6.57 µM. The GI50 [16] was 1.45 µM, the TGI [16] was 3.41 µM and the CC50 [16, 29] was 8.04 µM. It also gave a GI50 [17] of 1.18 µM, a TGI [17] of 2.68 µM and a GI50 [18] of 6.17 µM. The LC50 [18] was > 100 µM, the TGI [18] was > 100 µM and the GI50 [19] was 1.91 µM. For the same molecule, the TGI [19] was 3.91 µM, the CC50 [19, 29] was 8 µM and the GI50 [20] was 1.77 µM. For the same molecule, the TGI [20] was 3.29 µM, the CC50 [20, 29] was 6.14 µM and the GI50 [21] was 2.08 µM. It also gave a TGI [21] of 5 µM, a CC50 [21, 29] of 18.3 µM and a GI50 [22] of 1.58 µM. For the same molecule, the TGI [22] was 3.14 µM, the CC50 [22, 29] was 6.28 µM and the GI50 [23] was 2.06 µM. The TGI [23] was 5.35 µM, the CC50 [23, 29] was 43.2 µM and the GI50 [24] was 1.4 µM. It also gave an LC50 (concentration giving net 50% loss of initial cells) [24] of 15.6 µM, a TGI [24] of 4.26 µM and a growth at 10 µM [25] of 76%. It also gave a GI50 [26] of 1.7 µM, a TGI [26] of 3.49 µM and a CC50 [26, 29] of 7.16 µM. The GI50 [27] was 1.9 µM, the LC50 (concentration giving net 50% loss of initial cells) [27] was 8.27 µM and the TGI [27] was 3.96 µM. The GI50 [28] was 1.25 µM, the TGI [28] was 3.66 µM and the CC50 [28, 29] was 12.7 µM.

For `C=C1CC[C@@H]2[C@](C)(COC(C)=O)[C@H](OC(C)=O)CC[C@@]2(C)[C@H]1CC(Nc1ccc(S(=O)(=O)Nc2nc(C)cc(C)n2)cc1)C1=CCOC1=O` (stereo not given in full), the growth at 10 µM [4] was 90.1% and the growth at 10 µM [25] was 100%.
